Here are results for one compound from ChEMBL document CHEMBL4376902, “CN128: A New Orally Active Hydroxypyridinone Iron Chelator” (J Med Chem, 2020).

One data set has as its target T1, Cytochrome P450 2C8 (Homo sapiens, UniProt P10632).
T1 sequence (P10632 whole entry): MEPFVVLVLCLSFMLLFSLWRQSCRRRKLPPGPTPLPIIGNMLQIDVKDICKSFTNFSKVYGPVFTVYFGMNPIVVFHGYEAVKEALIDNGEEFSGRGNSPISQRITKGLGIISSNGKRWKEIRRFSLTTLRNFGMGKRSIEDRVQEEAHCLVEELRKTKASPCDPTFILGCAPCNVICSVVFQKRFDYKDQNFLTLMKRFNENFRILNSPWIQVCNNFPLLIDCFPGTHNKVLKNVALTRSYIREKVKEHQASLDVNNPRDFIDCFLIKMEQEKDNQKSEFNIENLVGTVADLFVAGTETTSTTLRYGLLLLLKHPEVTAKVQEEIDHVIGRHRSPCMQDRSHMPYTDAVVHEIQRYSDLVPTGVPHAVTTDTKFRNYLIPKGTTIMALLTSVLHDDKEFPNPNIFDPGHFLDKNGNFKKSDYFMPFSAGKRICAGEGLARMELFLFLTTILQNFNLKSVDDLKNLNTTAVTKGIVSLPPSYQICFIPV
Description: Inhibition of CYP2C8 in human liver microsomes. In kind it is ADME. (In general: Microsomes from liver hold many membrane-bound enzymes, among them those of drug oxidation.)

A short description of data set [1]: Drug level in rat liver at 150 umol/kg, po measured measured up to 6 hrs by LC-MS/MS analysis. The class given is ADME, organism-based. Particulars: in vivo; call rule not given here. The method in brief:
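Single oral dose of 150 μmol/kg to SD rats, half male and half female, n=6 per group. Rats decapitated at 10 min, 30 min, 2 h and 6 h. Tissues dissected, saline-washed, weighed and homogenised in acetonitrile/water 1:9 (125 mg/mL). Drug level measured against plasma; mean ± SE.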

Another data set deals with Cytochrome P450 2C9 (Homo sapiens, UniProt P11712). Description: Inhibition of CYP2C9 in human liver microsomes. In kind it is ADME.
Chain of Cytochrome P450 2C9 (P11712 whole entry): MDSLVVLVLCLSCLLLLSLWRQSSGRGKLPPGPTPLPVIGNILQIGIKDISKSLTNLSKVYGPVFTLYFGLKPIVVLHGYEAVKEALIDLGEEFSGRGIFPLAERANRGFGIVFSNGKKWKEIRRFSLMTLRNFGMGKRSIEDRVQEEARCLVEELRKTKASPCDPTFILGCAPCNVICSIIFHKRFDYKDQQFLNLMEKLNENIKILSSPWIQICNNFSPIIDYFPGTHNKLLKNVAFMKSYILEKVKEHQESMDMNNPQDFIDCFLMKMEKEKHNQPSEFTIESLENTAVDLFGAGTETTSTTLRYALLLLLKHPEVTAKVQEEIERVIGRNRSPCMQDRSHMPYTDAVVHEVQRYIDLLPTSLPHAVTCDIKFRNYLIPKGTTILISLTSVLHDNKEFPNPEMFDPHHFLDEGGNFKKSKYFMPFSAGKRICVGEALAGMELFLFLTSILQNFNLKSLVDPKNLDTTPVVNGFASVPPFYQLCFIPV

The IC50 is the concentration at which inhibition is half-maximal. The low end stands for greater potency in that assay, the high end for weaker potency in that assay. In the case of `Cc1c(O)c(O)cc[n+]1[C@@H](CO)Cc1ccccc1.[Cl-]`, the IC50 against Cytochrome P450 2C8 and against Cytochrome P450 2C9 was > 200 µM each time. The Drug uptake result in data set [1] was “Not Active”.
